The text below walks through data of ChEMBL document CHEMBL1146530, “Antihyperglycemic effect of puerarin in streptozotocin-induced diabetic rats” (2003).

Structures are written as SMILES. Activity calls are given as the source filed them. The rule behind the calls is not given here.

Assay [1] is filed under the species Rattus norvegicus. Nature of the assay: Antihyperglycemic activity against STZ- induced diabetic Wistar rat soleus muscle assessed as 2-[1-14C]-deoxy-D-glucose uptake after 30 mins. The assay is classed as functional, tissue-based. In short, it runs like this:
(§1)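 Soleus muscle strips ([…]) from rats made diabetic with STZ (60 mg/kg iv), used 2 weeks later. Strips were preincubated 30 min in KRBB (37 °C, pH 7.4, 1 mmol/L glucose, 1% fatty acid-free BSA, 5% CO2 in O2), then exposed to test agent 30 min. Next came 2-[1-14C]-deoxy-D-glucose (1 µCi/mL) for 5 min. Strips were dissolved in NaOH and counted by β-counting. Nonspecific uptake was defined with 20 µmol/L cytochalasin B and subtracted. Results are given as % of KRBB-only basal uptake. The 1 nmol/L insulin reference was run the same way.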

Assay [2] deals with Rattus norvegicus. Nature of the assay: Antihyperglycemic effect in iv dosed STZ- induced diabetic Wistar rat model assessed as reduction in plasma glucose level measured after 30 mins. The assay is classed as functional, organism-based. In short, it runs like this: (§2)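 Fasting STZ-diabetic rats (60 mg/kg iv, 2 weeks earlier; glucose ≥20 mmol/L) got a single tail-vein bolus (5.0-20.0 mg/kg in normal saline). Vehicle controls received the same volume. Tail-vein blood was drawn 30 min later under pentobarbital (30.0 mg/kg ip). Plasma glucose was measured by enzymatic kit at 37 °C for 10 min, run in duplicate. n = 8 per group; mean ± SEM.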

For assay [3], the system named is Rattus norvegicus. Nature of the assay: Antihyperglycemic effect in STZ- induced diabetic Wistar rat model assessed as reduction in plasma glucose level at 15 mg/kg, iv measured after 30 mins. The assay is classed as functional. Further details: scale not given: the % may be the effect or the level left. In short, it runs like this:
as §2

Assay [4] can be described thus: Antihyperglycemic activity against STZ- induced diabetic Wistar rat soleus muscle assessed as 2-[1-14C]-deoxy-D-glucose uptake at 0.01 umol/L after 30 mins relative to control. The assay is classed as functional. In short, it runs like this:
as §1

Assay [5] in a line: Antihyperglycemic activity against STZ- induced diabetic Wistar rat soleus muscle assessed as 2-[1-14C]-deoxy-D-glucose uptake at 100 umol/L after 30 mins relative to control. The assay is classed as functional. In short, it runs like this:
as §1

For assay [6], the system named is Rattus norvegicus. In words: Induction of GLUT4 mRNA level in STZ- induced diabetic Wistar rat soleus muscle at 15 mg/kg, iv tid every 8 hrs for 3 days by Northern blot relative to beta-actin expression. The assay is classed as functional. In short, it runs like this:
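Rats received 15.0 mg/kg iv tid (every 8 h) for 3 days and were killed fasting. Soleus total RNA (20 µg) was denatured in formaldehyde/formamide at 55 °C and run on a 1.2% agarose/formaldehyde gel. Blots were probed with [α-32P]dCTP-labelled probe at 65 °C for 2 h and washed to 0.1× SSC/0.1% SDS at 40 °C. GLUT4 was normalized to β-actin; n = 4, mean ± SEM.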

Assay [7] deals with Rattus norvegicus. Nature of the assay: Induction of GLUT4 protein level in STZ- induced diabetic Wistar rat soleus muscle at 15 mg/kg, iv tid every 8 hrs for 3 days by Western blot relative to vehicle treated normal rat. The assay is classed as functional. In short, it runs like this:
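Same 3-day tid 15.0 mg/kg iv regimen. Soleus homogenate (50 µg protein) was run on 10% SDS-PAGE and transferred to PVDF. Blots were probed overnight at 4 °C with mouse anti-rat GLUT4 (1:1000); β-tubulin (1:500) served as loading control. Detection was by peroxidase secondary and ECL, with densitometry at 45 kDa (GLUT4) and 50 kDa (β-tubulin). n = 4.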

The subject of assay [8] is Rattus norvegicus. In words: Antihyperglycemic effect in STZ- induced diabetic Wistar rat model assessed as decrease in plasma glucose level at 15 mg/kg, iv tid every 8 hrs for 3 days. The assay is classed as functional. In short, it runs like this: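 STZ-diabetic rats were dosed at 15.0 mg/kg iv into the tail vein every 8 h (tid) for 3 days. Vehicle-treated diabetic and normal rats served as comparisons. Plasma glucose was measured in fasting animals after the final dose.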

The subject of assay [9] is Rattus norvegicus. Nature of the assay: Antihyperglycemic effect in STZ- induced diabetic Wistar rat model assessed as reduction in plasma glucose level at 20 mg/kg, iv measured after 30 mins. The assay is classed as functional, organism-based. Further details: dose 20 mg/kg. In short, it runs like this: as §2
The subject of assay [10] is Rattus norvegicus. In words: Antihyperglycemic effect in normal Wistar rat assessed as reduction in plasma glucose level at 15 mg/kg, iv measured after 30 mins by intravenous glucose challenge test.
Assay [11] has as its target Solute carrier family 2, facilitated glucose transporter member 4 (Rattus norvegicus) (UniProt P19357). In words: Induction of GLUT4 protein level in STZ- induced diabetic Wistar rat soleus muscle at 15 mg/kg, iv tid every 8 hrs for 3 days by Western blot relative to beta-tubulin expression.
Assay [12] has as its system Rattus norvegicus. Nature of the assay: Antihyperglycemic effect in normal Wistar rat assessed as decrease in plasma glucose level at 15 mg/kg, iv measured after 5 mins of glucose challenge by intravenous glucose challenge test.
In assay [13] the test system is Rattus norvegicus. In words: Antihyperglycemic effect in normal Wistar rat assessed as decrease in plasma glucose level at 15 mg/kg, iv measured after 15 mins of glucose challenge by intravenous glucose challenge test.

As to `O=c1c(-c2ccc(O)cc2)coc2c([C@@H]3O[C@H](CO)[C@@H](O)[C@H](O)[C@H]3O)c(O)ccc12` [PUERARIN], the Activity entry is “Dose-dependent effect” in the assay listed under Rattus norvegicus [1]; “Dose-dependent effect” with Rattus norvegicus [2]; 33.5% in the assay with Rattus norvegicus [3]; 108% in [4]; 145% in assay [5]; 1.01 a.u with Rattus norvegicus [6]. Moreover, the Activity in the assay with Rattus norvegicus [7] is listed as 80%; in the assay on Rattus norvegicus [8], 16.5 mmol/L; in the assay with Rattus norvegicus [10], 3.9 mmol/L; in assay [11] it was 0.88 a.u; with Rattus norvegicus [12] it was 13.4 mmol/L. Further, the outcome in the assay on Rattus norvegicus [9] and in the assay with Rattus norvegicus [13] was Active.
